# Shown are actives, neighbours in structure and some others; about 0.99% of the full set was active somewhere.
# STK33 kinase inh – blocks human STK33 kinase activity. Q9BYT3. purified STK33, MBP phosphorylation, ADP-Glo luminescence. inhibition, % at 10 µM. 320,000 tested, 0.073% active. AID 2661;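 active means inhibition at or above 25%, using the most active replicate where run in duplicate; inactive means inhibition below 25%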
# Target sequence (Q9BYT3 whole entry, looked up): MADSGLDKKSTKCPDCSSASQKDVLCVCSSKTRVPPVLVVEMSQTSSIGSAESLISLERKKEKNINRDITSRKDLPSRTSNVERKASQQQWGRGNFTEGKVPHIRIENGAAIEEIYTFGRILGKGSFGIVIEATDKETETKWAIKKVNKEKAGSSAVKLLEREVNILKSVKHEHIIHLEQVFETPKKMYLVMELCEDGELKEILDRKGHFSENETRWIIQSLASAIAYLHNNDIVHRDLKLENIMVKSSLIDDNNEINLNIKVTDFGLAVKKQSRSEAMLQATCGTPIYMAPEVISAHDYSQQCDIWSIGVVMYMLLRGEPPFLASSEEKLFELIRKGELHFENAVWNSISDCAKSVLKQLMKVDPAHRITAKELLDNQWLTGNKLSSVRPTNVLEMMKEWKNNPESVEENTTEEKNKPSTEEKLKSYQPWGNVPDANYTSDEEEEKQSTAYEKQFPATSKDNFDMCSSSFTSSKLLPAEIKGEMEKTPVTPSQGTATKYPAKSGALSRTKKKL
# GSK3 alpha inh – blocks human GSK-3 alpha kinase; P49840; ADP-Glo luminescence, 60 min; inhibition, % at 10 µM; 320,000 tested, 0.1% active;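 active means more than half of replicates show inhibition above 20%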;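 further: GST-tagged GSK-3 alpha with peptide substrate and 25 µM ATP; 0% = DMSO neutral wells and 100% = GW8510 positive control wells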
# Arr AP2 block – blocks beta-arrestin peptide binding to AP2 adaptin; FITC-arrestin peptide / GST-AP2 beads, flow cytometry; AP2 beta2 appendage carries R879A mutation; AID 504490; 340,000 tested, 0.31% active; inhibition, % at 10 µM;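 active means inhibition above a set limit, near 3 SD of compounds lacking own fluorescence, cut at about 54% in these data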;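 further: plate controls were DMSO wells for no effect and 5 µM unlabelled arrestin peptide for full effect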
#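 System: GST-AP2 R879A glutathione beads | Also added: FITC-arrestin peptide, 50 nM | Times: 12 min plus 1 h, RT | Signal: Bead flow cytometry, FITC channel | Buffer or medium: PBS with 0.05% Tween 20 and 0.1% BSA | Read-out basis: Percent drop in bead-associated FITC signal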
# DYRK1A inh – inhibitors of rat Dyrk1A kinase | ADP-Glo luminescence, NFATc1 peptide | AID 504441 | inhibition, % at 12.5 µM | 310,000 tested, 0.43% active | Q63470; in the data active means inhibition above about 50%;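 further: plate controls were vehicle with enzyme for no effect and no enzyme for full effect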
# Rin1 Abl inh – human Rin1-Abl interaction inhibition. TR-FRET Rin1/Abl binding, biochemical. inhibition, % at 7.35 µM. 360,000 tested, 0.4% active. AID 588664. P00519+Q13671; in the data active means inhibition above about 5%, passing the limit was not always enough
# GSK3beta inhib – human GSK3beta kinase inhibition. P49841. GST-GSK3beta kinase, ADP-Glo luminescence, 60 min; hits give low values. activity score (negative = inhibition), % at 10 µM. 300,000 tested, 0.038% active. AID 2097;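 active means more than half of replicate wells score below -50%, meaning over 50% inhibition versus plate controls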;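 further: 0% = median DMSO wells and -100% = median GW8510 positive control wells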
#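 Test system: GST-fused GSK3beta enzyme, cell-free | Quantity: 1.6 ng GST-GSK3beta enzyme per well | Reagent: 25 µM ATP with peptide substrate | Schedule: 60 min enzyme reaction, room temperature | Signal: Luminescent ADP-Glo measurement of ADP formed | Read-out basis: Score relative to plate controls | Control set: DMSO and 20 µM GW8510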
# Active calls of the source: *; . = not tested or not shown.
SMILES,STK33 kinase inh,GSK3 alpha inh,Arr AP2 block,DYRK1A inh,Rin1 Abl inh,GSK3beta inhib
CC1(CNC(=O)C(=O)NCC2(C)CO2)CO1 (configuration not stated),.,.,3,3,2,.
O=C(c1ccco1)N1CCCC(N2CCN(c3ccccc3F)CC2)C1 (configuration not stated),0,-4,-16,5,1,-2
COc1ccc(Nc2nc(NCCCN3CCOCC3)nc(N)c2[N+](=O)[O-])cc1,2,85*,34,14,-5,-56*
O=C(Nc1cccc(O)c1)c1cccc(NC(=O)c2cccs2)c1,3,-1,1,10,2,-12
Cc1cccc(CNc2ncnc3ccc(-c4ccccc4Cl)cc23)c1,0,-4,-5,6,-4,.
O=S(=O)(c1ccc2c(c1)OCCO2)N1CCN(S(=O)(=O)c2ccco2)CC1,-1,-3,11,-6,0,.
CCCCCCNC(=O)c1cc(S(=O)(=O)N2CCc3ccccc32)ccc1F,1,8,27,-2,4,-2
CC(=O)c1cc(O)c2ccccc2c1O,-1,-3,21,62*,0,1
CCS(=O)(=O)N1CCC(C(=O)Nc2ccccc2OC)CC1,-2,3,31,1,4,1
CNC(=O)NC(=O)COC(=O)CCCSc1nc2ccccc2s1,-3,-1,1,0,0,0
CC(=O)Nc1ccc(-c2ccnc3c2CC(C(=O)NCCC(F)(F)F)O3)cc1 (configuration not stated),.,.,.,.,-4,.
COc1cccc(CN(C(=O)c2ccc([N+](=O)[O-])cc2)C2CCS(=O)(=O)C2)c1 (configuration not stated),-1,-1,3,0,-1,0
CCN1C(=O)/C(=C/N2CCc3ccccc32)SC1=S,1,-1,70*,-5,-1,1
C/C(=N/Nc1ccnc2cc(Cl)ccc12)c1ccc(O)cc1,32*,0,7,11,1,0
CCCN1C=CC(=C2C(=O)c3ccccc3C2=O)C=C1,31*,10,27,37,-9,0
CCOC(=O)C1CCN(C(=O)COC(=O)c2cc([N+](=O)[O-])ccc2N2CCOCC2)CC1,0,-3,-7,-5,-2,-2
CCOC(=O)c1nnn(-c2nonc2N)c1-c1ccc(OCC)cc1,0,50*,0,27,-4,-35
CCC[C@H]1CN(Cc2ccccc2)C(=O)[C@@H]1CC(=O)NC,.,.,.,.,-1,.
Cn1c(SCc2nnc(-c3ccc(F)cc3)o2)nnc1C1COc2ccccc2O1 (configuration not stated),-1,60*,9,12,6,-44
c1nc(N2CCCC2)c2[nH]cnc2n1,31*,14,-4,18,-2,-1
CC(C)(C)C1=NN=C2c3ccccc3C(=O)C21 (configuration not stated),30*,10,5,1,4,-3
CCCn1c2ccc(/C(C)=N\O)cc2c2cc(/C(C)=N/O)ccc21,44*,1,-1,3,3,-2
COc1ncccc1-c1cc2nc(NCCCN(C)C)n(C)c(=O)c2s1,.,.,.,.,-4,.
COc1ccc(-c2oc3ncnc(NCCCN(C)C)c3c2-c2ccc(OC)cc2)cc1,38*,5,9,-3,-3,-4
Fc1ccc(/C=N/Nc2ncnc3nc[nH]c23)cc1F,8,65*,-3,25,-4,-21
COc1ccc(-c2nn(-c3ccccc3)cc2/C=N/O)cc1,0,46,26,41,-2,-54*
Cc1ccc(C(CC(=O)O)NC(=O)c2ccc(S(=O)(=O)N3CC(C)OC(C)C3)cc2)cc1 (configuration not stated),-1,1,-2,.,-1,.
Cc1c(CN(C)C)c2c(n1C)C(=O)c1ccc(Br)cc1-2,1,55*,-3,36,-10,-37

# Bioassay records deposited in PubChem BioAssay by several laboratories.
